Results on 5 compounds are retold here after ChEMBL document CHEMBL1151898 (J Nat Prod, 2009).

Data set [1] concerns the target T1, Xanthine dehydrogenase/oxidase (Bos taurus, UniProt P80457). The experiment in a line: Activity at bovine xanthine oxidase at 10 uM. The settings on record: cattle.
Data set [2] concerns the target T1, Xanthine dehydrogenase/oxidase. The experiment in a line: Activity at bovine xanthine oxidase at 25 uM. The settings on record: cattle.
The target is the same in data set [3]. The experiment in a line: Activity at bovine xanthine oxidase at 50 uM. The settings on record: cattle.
For data set [4] the target is unchanged. The experiment in a line: Activity at bovine xanthine oxidase at 25 uM preincubated for 10 mins. The following applies: cattle.
For data set [5] the target is unchanged. The experiment in a line: Ratio of kcat to km for bovine xanthine oxidase at 10 uM. The following applies: cattle.
The target is the same in data set [6]. The experiment in a line: Ratio of kcat to km for bovine xanthine oxidase at 25 uM. The following applies: cattle.
Data set [7] has the same target. The experiment in a line: Ratio of kcat to km for bovine xanthine oxidase at 50 uM. The settings on record: cattle.
For data set [8] the target is unchanged. Nature of the data set: Ratio of kcat to km for bovine xanthine oxidase at 25 uM preincubated for 10 mins. The following applies: cattle.
For data set [9] the target is unchanged. The experiment in a line: Inhibition of bovine xanthine oxidase assessed as reduction of cytochrome c at 10 uM. The settings on record: cattle.
For data set [10] the target is unchanged. The experiment in a line: Inhibition of bovine xanthine oxidase assessed as reduction of cytochrome c at 50 uM. The following applies: cattle.
Data set [11] has the same target. The experiment in a line: Inhibition of bovine xanthine oxidase assessed as reduction of cytochrome c at 25 uM preincubated for 10 mins. The settings on record: cattle.
The target is the same in data set [12]. The experiment in a line: Inhibition of bovine xanthine oxidase assessed as reduction in xanthine turnover at 10 uM. The following applies: cattle.
Data set [13] has the same target. The experiment in a line: Inhibition of bovine xanthine oxidase assessed as reduction in xanthine turnover at 50 uM. The following applies: cattle.
For data set [14] the target is unchanged. The experiment in a line: Inhibition of bovine xanthine oxidase assessed as reduction of cytochrome c. On the set-up: concentration or dose not given beside the values. The settings on record: cattle.
For data set [15] the target is unchanged. Nature of the data set: Inhibition of bovine xanthine oxidase.
For data set [16] the target is unchanged. The experiment in a line: Inhibition of bovine xanthine oxidase assessed as reduction in xanthine turnover at 25 uM. The following applies: cattle.
For data set [17] the target is unchanged. The experiment in a line: Ratio of kcat to km for bovine xanthine oxidase at 25 uM preincubated for 10 mins relative to control. The settings on record: cattle.
The target is the same in data set [18]. Nature of the data set: Inhibition of bovine xanthine oxidase assessed as decrease in production of superoxide at 50 uM relative to control. The settings on record: cattle. In outline:
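Superoxide followed indirectly by cytochrome c reduction. A550 monitored (Δε550 = 19.6 mM−1cm−1), initial rates vs no-inhibitor control. 25°C, 0.1 M MOPS, 0.2 mM EDTA, 0.1 M KCl, pH 7.4.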

Data set [19] has the same target. The experiment in a line: Inhibition of bovine xanthine oxidase assessed as reduction in free enzyme turnover at 10 uM relative to control. The settings on record: cattle.
Data set [20] has the same target. Nature of the data set: Inhibition of bovine xanthine oxidase assessed as reduction in free enzyme turnover at 50 uM relative to control. The following applies: cattle.
Data set [21] shares this target. Nature of the data set: Inhibition of bovine xanthine oxidase assessed as reduction in free enzyme turnover at 50 uM relative to control. The following applies: cattle.

T1 sequence (P80457 whole entry): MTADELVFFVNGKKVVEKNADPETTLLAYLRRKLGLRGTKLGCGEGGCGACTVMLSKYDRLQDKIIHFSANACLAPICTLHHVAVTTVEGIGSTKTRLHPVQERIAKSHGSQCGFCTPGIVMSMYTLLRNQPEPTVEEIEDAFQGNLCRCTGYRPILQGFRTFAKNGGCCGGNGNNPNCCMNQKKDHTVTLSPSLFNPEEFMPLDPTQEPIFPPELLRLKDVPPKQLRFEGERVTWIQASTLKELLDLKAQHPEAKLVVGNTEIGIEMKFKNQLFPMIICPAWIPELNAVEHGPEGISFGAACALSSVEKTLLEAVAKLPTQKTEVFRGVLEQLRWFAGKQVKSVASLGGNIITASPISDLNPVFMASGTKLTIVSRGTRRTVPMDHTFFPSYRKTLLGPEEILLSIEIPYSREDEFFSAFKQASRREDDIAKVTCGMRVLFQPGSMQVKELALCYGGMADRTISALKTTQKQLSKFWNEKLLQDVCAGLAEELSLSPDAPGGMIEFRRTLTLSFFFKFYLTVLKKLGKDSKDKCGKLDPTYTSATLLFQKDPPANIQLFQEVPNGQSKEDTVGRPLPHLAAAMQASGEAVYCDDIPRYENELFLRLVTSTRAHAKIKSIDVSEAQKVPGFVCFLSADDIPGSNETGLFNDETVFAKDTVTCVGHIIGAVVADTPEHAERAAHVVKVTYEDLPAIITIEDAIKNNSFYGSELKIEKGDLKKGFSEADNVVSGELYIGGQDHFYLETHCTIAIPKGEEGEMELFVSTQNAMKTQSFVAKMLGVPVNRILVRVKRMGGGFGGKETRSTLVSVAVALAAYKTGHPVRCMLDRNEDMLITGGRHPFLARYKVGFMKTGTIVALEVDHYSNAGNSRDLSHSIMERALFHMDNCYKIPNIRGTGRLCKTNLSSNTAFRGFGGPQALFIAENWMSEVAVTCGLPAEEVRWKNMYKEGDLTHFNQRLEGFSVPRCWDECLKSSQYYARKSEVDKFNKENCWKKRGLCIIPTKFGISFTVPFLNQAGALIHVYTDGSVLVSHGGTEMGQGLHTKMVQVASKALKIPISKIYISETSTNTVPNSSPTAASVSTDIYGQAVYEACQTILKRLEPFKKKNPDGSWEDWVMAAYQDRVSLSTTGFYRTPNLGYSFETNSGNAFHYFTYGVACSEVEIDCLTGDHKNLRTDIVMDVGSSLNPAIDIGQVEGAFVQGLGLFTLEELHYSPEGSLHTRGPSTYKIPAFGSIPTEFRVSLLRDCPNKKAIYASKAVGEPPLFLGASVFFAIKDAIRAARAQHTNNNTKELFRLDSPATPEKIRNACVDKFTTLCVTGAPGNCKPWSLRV

For orientation: inhibition means the drop in the measured response relative to a control, in per cent. As for `COc1cc(/C=C/C(=O)CC(=O)/C=C/c2ccc(O)c(OC)c2)ccc1O` [CURCUMIN], the Kcat in data set [1] was determined as 2.6 s⁻¹; in data set [2], 4.3 s⁻¹; in data set [3] it was 5 s⁻¹; in [4], 6.5 s⁻¹. The Kcat/Km came to 4.8e+06 M⁻¹ s⁻¹ in [5], 6.5e+06 M⁻¹ s⁻¹ in [6], 5.1e+06 M⁻¹ s⁻¹ in [7] and 3.9e+06 M⁻¹ s⁻¹ in [8]. Besides, the Activity is given as 160 nM/s in data set [9], 150 nM/s in data set [10], 150 nM/s in data set [11] and 150 nM/s in data set [14]. In addition, the inhibition at 10 µM in [12] came out at 60%. Moreover, the inhibition at 50 µM in [13] is > 80%.
The term Ki denotes the dissociation constant of the complex between target and ligand, obtained from inhibition or displacement. For the compound `O=c1cc(-c2ccc(O)c(O)c2)oc2cc(O)cc(O)c12` [LUTEOLIN], the Kcat in data set [1] is 6.2 s⁻¹; in data set [2], 4.5 s⁻¹; in [3] it was 12.2 s⁻¹; in data set [4], 3.8 s⁻¹. Besides, the Kcat/Km in data set [5] stood at 200000 M⁻¹ s⁻¹; in data set [6], 30000 M⁻¹ s⁻¹; in data set [7], 20000 M⁻¹ s⁻¹; in data set [8], 50000 M⁻¹ s⁻¹. In data set [15], this compound showed an inhibitory constant (Ki) of 1900 nM. Besides, the Activity is on record as 100 nM/s in [9], 71 nM/s in data set [10], 110 nM/s in [11] and 82 nM/s in data set [14].
For `Oc1ncnc2[nH]ncc12` [ALLOPURINOL], the Kcat in [1] amounted to 5.9 s⁻¹; in data set [2] it was 11.8 s⁻¹; in data set [3], 4.3 s⁻¹; in data set [4] it was 1.3 s⁻¹. In addition, the Kcat/Km in data set [5] stood at 320000 M⁻¹ s⁻¹; in data set [6], 150000 M⁻¹ s⁻¹; in data set [7], 110000 M⁻¹ s⁻¹; in [8], 7000 M⁻¹ s⁻¹. For the same compound, the Activity was 140 nM/s in data set [9], 120 nM/s in [10], 28 nM/s in [11] and 140 nM/s in data set [14].
For the compound `COc1cc(C2Oc3cc([C@H]4Oc5cc(O)cc(O)c5C(=O)[C@@H]4O)ccc3OC2CO)ccc1O` (stereo partly specified) [SILIBININ], the Kcat stood at 5.8 s⁻¹ in data set [1], 13.3 s⁻¹ in [2], 4 s⁻¹ in [3] and 6.9 s⁻¹ in data set [4]. Moreover, the Kcat/Km in data set [5] turned out to be 140000 M⁻¹ s⁻¹; in data set [6], 130000 M⁻¹ s⁻¹; in data set [7], 110000 M⁻¹ s⁻¹; in data set [8] it was 70000 M⁻¹ s⁻¹. In addition, the Activity in data set [9] is given as 160 nM/s; in [10] it was 140 nM/s; in data set [11] it was 120 nM/s; in data set [14] it was 150 nM/s. The inhibition at 10 µM in data set [12] amounted to 50%. Further, the inhibition at 25 µM in [16] came to 50%. Besides, the inhibition at 50 µM in [13] worked out at 50%; in data set [18], 20%. In addition, in data set [17], the “fold change (FC)” value came to 80.
As to `O=c1c(O)c(-c2ccc(O)c(O)c2)oc2cc(O)cc(O)c12` [QUERCETIN], the Kcat turned out to be 3.8 s⁻¹ in [1], 1.9 s⁻¹ in [2], 12.4 s⁻¹ in data set [3] and 8.1 s⁻¹ in data set [4]. Moreover, the Kcat/Km in [5] was determined as 1.6e+06 M⁻¹ s⁻¹; in data set [6], 10000 M⁻¹ s⁻¹; in data set [7], 20000 M⁻¹ s⁻¹; in [8], 50000 M⁻¹ s⁻¹. Moreover, the Activity was 140 nM/s in data set [9], 80 nM/s in data set [10], 110 nM/s in data set [11] and 100 nM/s in data set [14]. Besides, the “fold change (FC)” value in data set [19] is given as 20; in data set [20] it was 170; in data set [21] it was 170.
